Type in all cases: functional
Test [1] has as its system Rattus norvegicus. Put plainly: Compound tested for the percentage of administered dose excreted in rat urine was determined in 0-24 hr. In short, it runs like this:
(§1)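 Labeled material (14C on the acetaldehyde part, with unlabeled carrier, in water) was dosed at 8.0 mmol/kg, 1.0 mL/100 g, to two overnight-fasted male Sprague-Dawley-descent rats (207 g, 247 g) kept in all-glass metabolism cages. Urine was collected separately at 2, 4, 8, 16 and 24 h. Duplicate samples were counted by liquid scintillation, and results are averaged ± SD across the two animals.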

For test [2], the system named is Rattus norvegicus. Briefly: Compound tested for the percentage of administered dose excreted in rat urine was determined in 0-2 hr. The essentials: as §1
The subject of test [3] is Rattus norvegicus. Briefly: Compound tested for the percentage of administered dose excreted in rat urine was determined in 16-24h. In short, it runs like this:
as §1

The test system of test [4] is Rattus norvegicus. Put plainly: Compound tested for the percentage of administered dose excreted in rat urine was determined in 2-4h. The essentials:
as §1

For test [5], the system named is Rattus norvegicus. Put plainly: Compound tested for the percentage of administered dose excreted in rat urine was determined in 4-8h. In short, it runs like this: as §1
Test [6] deals with Rattus norvegicus. Put plainly: Compound tested for the percentage of administered dose excreted in rat urine was determined in 8-16h. The essentials:
as §1

The subject of test [7] is Rattus norvegicus. Put plainly: Compound tested for the percentage of administration dose excreted in rat feces was determined in 0-24 hr. The essentials: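 A radiolabeled dose (14C in the acetaldehyde moiety, with carrier, in water) of 8.0 mmol/kg at 1.0 mL/100 g went to two overnight-fasted male Sprague-Dawley-descent rats (207 g, 247 g) in all-glass metabolism cages. Feces collected over 24 h were lyophilized and pulverized, and 250-mg samples were combusted to 14CO2 for scintillation counting. Values are the mean ± SD of two animals.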

The species named for test [8] is Rattus norvegicus. Put plainly: Compound tested for the percentage of CO2 expired in rat was determined in 4-8h. The essentials: (§2)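 14C label on the acetaldehyde moiety, diluted with unlabeled carrier in water and given at 8.0 mmol/kg (1.0 mL/100 g; radioactivity of the solution counted in duplicate). Two male Sprague-Dawley-descent rats (207 g, 247 g) were fasted overnight and housed in all-glass metabolism cages. Expired CO2 went into two successive cold methoxyethanol/ethanolamine (2:1) traps, sampled at 2, 4, 8, 16 and 24 h. Duplicates were counted by liquid scintillation, and values are the mean ± SD of two animals.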

The species named for test [9] is Rattus norvegicus. Briefly: Compound tested for the percentage of CO2 expired in rat was determined in 8-16h. In short, it runs like this: as §2
For test [10], the species on record is Rattus norvegicus. Put plainly: Compound tested for the percentage of CO2 expired in rat was determined in 0-2 hr. In short, it runs like this:
as §2

Test [11] is filed under the species Rattus norvegicus. Briefly: Compound tested for the percentage of CO2 expired in rat was determined in 16-24h. In short, it runs like this:
as §2

For test [12], the species on record is Rattus norvegicus. Put plainly: Compound tested for the percentage of CO2 expired in rat was determined in 2-4h. In short, it runs like this: as §2
For test [13], the species on record is Rattus norvegicus. Briefly: Compound tested for the percentage of CO2 expired in rat was determined in 0-24 hr. In short, it runs like this:
as §2

Regarding `CC1N[C@@H](C(=O)O)C(C)(C)S1` (stereo partly drawn), the Excreted is reported as 79.2% with Rattus norvegicus [1]; 36.3% in the test on Rattus norvegicus [2]; 1.18% in the test on Rattus norvegicus [3]; 25.9% in the test with Rattus norvegicus [4]; 12.7% in the test on Rattus norvegicus [5]; 3.12% with Rattus norvegicus [6]. Also, the Excreted with Rattus norvegicus [7] was found to be 1.38%; in the test filed under Rattus norvegicus [8], 1.36%; in the test filed under Rattus norvegicus [9], 0.48%; in the test listed under Rattus norvegicus [10], 2.01%; in the test listed under Rattus norvegicus [11] it was 0.28%; in the test filed under Rattus norvegicus [12] it was 1.7%. The same compound gave an Excreted in the test listed under Rattus norvegicus [13] of 5.83%.

Values taken from ChEMBL document CHEMBL1123804, “Beta-substituted cysteines as sequestering agents for ethanol-derived acetaldehyde in vivo” (1987).
